For assay [1], the system named is Mus musculus. The experiment in a line: Neuroprotective activity in C57BL/6 mouse model of ischemia-induced cerebral ischemia model assessed reduction in neuronal cell death in hippocampal CA1 region at 40 mg/kg, ip administered at onset of reperfusion period and measured at 5 days reperfusion post ischemia by Fluoro-Jade-staining assay based relative to control. It counts as functional, organism-based.

The subject of assay [2] is Mus musculus. Put plainly: Neuroprotective activity in C57BL/6 mouse model of ischemia-induced cerebral ischemia model assessed reduction in neurodeficit score at 40 mg/kg, ip administered at onset of reperfusion period and measured at 5 days reperfusion post ischemia. It counts as functional, organism-based.
Assay [3] in a line: Antioxidant activity assessed as superoxide anion scavenging activity at 0.1 mM pH 7.4 after 10 mins by NBT assay. It is filed as functional. The method in brief:
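Superoxide generated by xanthine/xanthine oxidase (0.07 U/mL) in 0.1 M phosphate buffer pH 7.4 containing NBT and compound at 0.1 mM final. After 10 min at rt, absorbance read at 560 nm. Caffeic acid as standard.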

Assay [4] has as its system Mus musculus. Put plainly: Neuroprotective activity in C57BL/6 mouse model of ischemia-induced cerebral ischemia model assessed reduction in neuronal cell death in cortical region at 40 mg/kg, ip administered at onset of reperfusion period and measured at 5 days reperfusion post ischemia by Fluoro-Jade-staining assay based relative to control. It is filed as functional, organism-based.

Assay [5] can be described thus: Antioxidant activity assessed as hydroxyl radical scavenging activity at 0.1 mM measured after 30 mins. It counts as functional. The method in brief: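 Hydroxyl radicals from Fe3+/ascorbic acid: EDTA 0.1 mM, Fe3+ 167 μM, DMSO 33 mM, compound 0.1 mM and ascorbic acid 10 mM in 50 mM phosphate buffer pH 7.4. Incubated 37 °C for 30 min, stopped with 17% w/v TCA. Read-out is inhibition of formaldehyde formation, given as % scavenging. Trolox as reference.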

The subject of assay [6] is Mus musculus. The experiment in a line: Neuroprotective activity in C57BL/6 mouse model of ischemia-induced cerebral ischemia model assessed as reduction in apoptosis in hippocampal CA1 region at 40 mg/kg, ip administered at onset of reperfusion period and measured at 5 days reperfusion post ischemia by TUNNEL assay relative to control. It is filed as functional, organism-based.

Assay [7] in a line: Neuroprotective activity against oxygen-glucose deprivation-induced cell death in Sprague-Dawley rat primary neuronal cells assessed as cell viability at 250 uM treated at onset of recovery period and measured at 24 hrs of recovery by MTT assay relative to control. To be noted: Primary neuron, read-out: Activity. It counts as functional. The method in brief: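 Rat cortical neurons from E16–17 Sprague-Dawley embryos, used at 6–7 days in serum-free medium. OGD: glucose-free medium bubbled with 95% N2/5% CO2, <0.1% O2, 6.5% CO2, 37 °C, 4 h. Compound added at start of 24 h normoxic recovery. Viability by MTT (0.2 mg/mL, 1.5 h), lysis with HCl/SDS, read at 595/690 nm, relative to 100% control. Four to eight culture batches, each in quadruplicate.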
For orientation: Formazan colour is commonly taken as a measure of viable cells.

The test system of assay [8] is Mus musculus. Put plainly: Neuroprotective activity in C57BL/6 mouse model of transient middle cerebral artery occlusion-induced ttransient focal cerebral ischemia assessed decrease in size of ischemic lesion at 40 mg/kg, ip measured after 48 hrs post dose relative to control. It counts as functional, organism-based.
Assay [9] is described as follows: Antioxidant activity assessed as ABTS radical cation scavenging activity by measuring trolox equivalents at 10 uL after 1 min. It is filed as functional. The method in brief:
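ABTS radical cation made from 2 mM aqueous ABTS plus 0.17 mM potassium persulfate in 20 mM phosphate buffer pH 7.4, kept 12–16 h dark at rt. Diluted with ethanol to A734 0.70, then mixed with 10 μL compound from 10 mM stock. Absorbance read at rt 1 min after mixing. Trolox as standard.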

The nature of assay [10]: Antioxidant activity assessed as DPPH free radical scavenging activity at 0.1 mM measured after 20 to 60 mins. It counts as functional. The method in brief:
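DPPH 0.1 mM in absolute ethanol with compound at 0.1 mM final (from DMSO). Absorbance at 517 nm recorded after 20 and 60 min at rt. NDGA as standard.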
Background: DPPH is a stable violet radical that fades when it is reduced.

Assay [11] deals with Mus musculus. The experiment in a line: Neuroprotective activity in C57BL/6 mouse model of transient middle cerebral artery occlusion-induced ttransient focal cerebral ischemia assessed decrease in motor deficit by measuring improvement in grip strength at 40 mg/kg, ip measured after 48 hrs post dose by grip strength Test. It counts as functional. Set-up: scale not given: the % may be the effect or the level left.

A short description of assay [12]: Antiinflammatory activity assessed as NO release at 100 uM after 60 mins in presence of L-cysteine by Griess reagent-based relative to control. It is filed as functional. The method in brief: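 NO-release test: compound at 100 μM final (from DMSO) in 50 mM phosphate buffer pH 7.4 containing 1 mM L-cysteine, 60 min at 37 °C. Reaction mixture then treated with Griess reagent, left 10 min at rt, absorbance read at 540 nm. Sodium nitroprusside as standard. Mean of three to four determinations.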

Assay [13] relates to Mus musculus. Put plainly: Neuroprotective activity in C57BL/6 mouse model of ischemia-induced cerebral ischemia model assessed as reduction in apoptosis in cortical region at 40 mg/kg, ip administered at onset of reperfusion period and measured at 5 days reperfusion post ischemia by TUNNEL assay relative to control. It is filed as functional, organism-based.
A short description of assay [14]: Antioxidant activity assessed as inhibition of linoleic acid peroxidation activity at 10 uL. It counts as functional. The method in brief: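 AAPH-initiated peroxidation of sodium linoleate dispersion (16 mM, 10 μL) in 0.05 M phosphate buffer pH 7.4 at 37 °C under air. Initiator was 50 μL of 40 mM AAPH, with 10 μL compound added. Conjugated diene hydroperoxide followed at 234 nm. Trolox as reference.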

The target of assay [15] is Lipoxygenase (Glycine max, UniProt Q39829). The experiment in a line: Inhibition of soybean lipoxygenase using sodium linoleate as substrate by UV-based analysis. The method in brief:
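Soybean lipoxygenase (enzyme 1/9 ×10⁻⁴ w/v in saline) incubated at rt with 0.1 mM sodium linoleate and compound in DMSO, at several concentrations from 1 to 100 µM diluted from 10 mM stock. Conversion to 13-hydroperoxylinoleic acid recorded at 234 nm; IC50 derived. NDGA as reference inhibitor.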

Data on one molecule can be found in ChEMBL document CHEMBL4422671, “New Quinolylnitrones for Stroke Therapy: Antioxidant and Neuroprotective ( Z)- N- tert-Butyl-1-(2-chloro-6-methoxyquinolin-3-yl)methanimine Oxide as a New Lead-Compound for Ischemic Stroke Treatment” (J Med Chem, 2019).

The source made the active and inactive calls. No cut-off for these calls is given here.

`CC(C)(C)/[N+]([O-])=C/c1ccc(S(=O)(=O)[O-])cc1S(=O)(=O)[O-].[Na+].[Na+]`: the result in assay [1], in assay [3], in assay [4], in [6], in [8] and in assay [9] was inactive. Moreover, the outcome in assay [10], in assay [13] and in assay [14] was inactive. For the same molecule, in assay [2], the outcome was Active. For the same molecule, the Activity came out at 94% in assay [5], 20.7% in assay [11] and 1% in assay [12]. Also, the viability at 250 µM in [7] worked out at 52.9%. In addition, the IC50 – broadly, the concentration that gives 50% inhibition – in [15] is 57.5 µM.
